The values below come from ChEMBL document CHEMBL4270523, “A comparative study of non-native N-acyl l-homoserine lactone analogs in two Pseudomonas aeruginosa quorum sensing receptors that share a common native ligand yet inversely regulate virulence” (Bioorg Med Chem, 2018).

Assay [1] deals with T1, PhzR (Pseudomonas aeruginosa) (UniProt Q9RMS5).
T1 sequence (whole entry): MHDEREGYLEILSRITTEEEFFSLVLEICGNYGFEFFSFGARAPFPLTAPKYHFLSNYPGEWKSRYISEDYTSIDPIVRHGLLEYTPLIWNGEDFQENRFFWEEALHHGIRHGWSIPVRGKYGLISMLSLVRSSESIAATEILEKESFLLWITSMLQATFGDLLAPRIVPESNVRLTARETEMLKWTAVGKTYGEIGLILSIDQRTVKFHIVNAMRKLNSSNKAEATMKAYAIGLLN
The assay is described as follows: Agonist activity at Pseudomonas aeruginosa QscR expressed in Escherichia coli JLD271 harboring QscR expression plasmid pJN105Q and pPA1897-lacZ transcriptional fusion reporter pSC11-Q measured after 35 mins by Miller-type beta-galactosidase reporter gene assay relative to OdDHL. The gist of the method:
(§1)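 E. coli JLD271 (ΔsdiA) reporter cells grown in LB at 37 °C. Miller-type β-galactosidase assay with CPRG or ONPG substrate; growth read as OD600. Compounds tested from 1 pM to 100 μM. Activity is expressed relative to 100 μM OdDHL. EC50 taken from dose–response curves. Run in triplicate, n ≥ 3 trials; 95% CIs from SEM. Maximum activation has error ±10%.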

Assay [2] concerns the target T2, Transcriptional activator protein LasR (Pseudomonas aeruginosa (strain ATCC 15692 / PAO1 / 1C / PRS 101 / LMG12228), UniProt P25084).
T2 sequence (P25084 whole entry): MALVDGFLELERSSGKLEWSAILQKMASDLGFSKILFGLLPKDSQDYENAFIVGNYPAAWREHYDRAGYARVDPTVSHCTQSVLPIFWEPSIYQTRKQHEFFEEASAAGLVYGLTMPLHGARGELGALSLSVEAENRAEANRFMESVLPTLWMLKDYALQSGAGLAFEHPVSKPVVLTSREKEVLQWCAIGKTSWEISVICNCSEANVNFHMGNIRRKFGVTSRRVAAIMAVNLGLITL
Briefly: Agonist activity at Pseudomonas aeruginosa LasR expressed in Escherichia coli JLD271 harboring LasR expression plasmid pJN105L and lasI-lacZ transcriptional fusion reporter pSC11-L measured after 35 mins by Miller-type beta-galactosidase reporter gene assay. A digest of the protocol:
(§2)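 E. coli JLD271 (ΔsdiA) reporter cells grown in LB at 37 °C. Miller-type β-galactosidase assay with CPRG or ONPG substrate; growth read as OD600. Compounds tested from 1 pM to 100 μM. Activity is expressed relative to 100 μM OdDHL. EC50 taken from dose–response curves. Maximum activation has error ±10%.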
(In general: In a reporter assay the amount or activity of a reporter protein is the signal.)

For assay [3], the target named is T3, Transcriptional activator protein LasR (Pseudomonas aeruginosa (strain ATCC 15692 / PAO1 / 1C / PRS 101 / LMG12228)) (UniProt P25084).
T3 sequence (whole entry): T2 sequence (P25084 whole entry)
The assay is described as follows: Agonist activity at Pseudomonas aeruginosa LasR expressed in Escherichia coli JLD271 harboring LasR expression plasmid pJN105L and lasI-lacZ transcriptional fusion reporter pSC11-L measured after 35 mins by Miller-type beta-galactosidase reporter gene assay relative to OdDHL. The gist of the method: as §1

The target in assay [4] is T4, PhzR (Pseudomonas aeruginosa, UniProt Q9RMS5).
T4 sequence (Q9RMS5 whole entry): T1 sequence (whole entry)
The assay is described as follows: Agonist activity at Pseudomonas aeruginosa QscR expressed in Escherichia coli JLD271 harboring QscR expression plasmid pJN105Q and pPA1897-lacZ transcriptional fusion reporter pSC11-Q measured after 35 mins by Miller-type beta-galactosidase reporter gene assay. The gist of the method: as §2

Assay [5] deals with T1, PhzR (Pseudomonas aeruginosa). The assay is described as follows: (§3) Antagonist activity at Pseudomonas aeruginosa QscR expressed in Escherichia coli JLD271 harboring QscR expression plasmid pJN105Q and pPA1897-lacZ transcriptional fusion reporter pSC11-Q using ONPG as substrate assessed as inhibition of OdDHL-induced receptor activation after 4 hrs by Miller-type beta-galactosidase reporter gene assay. The note with it: concentration not given here.

For assay [6], the target named is T4, PhzR. Described as §3.
Assay [7] has as its target T3, Transcriptional activator protein LasR (Pseudomonas aeruginosa (strain ATCC 15692 / PAO1 / 1C / PRS 101 / LMG12228)). The assay is described as follows: (§4) Antagonist activity at Pseudomonas aeruginosa LasR expressed in Escherichia coli JLD271 harboring LasR expression plasmid pJN105L and lasI-lacZ transcriptional fusion reporter pSC11-L assessed as inhibition of OdDHL-induced receptor activation after 4 hrs by Miller-type beta-galactosidase reporter gene assay. The conditions noted are these: concentration not given here.

Assay [8] has as its target T2, Transcriptional activator protein LasR. The description is as §4.

In the case of `CCCCCCCCCC(=O)CC(=O)N[C@H]1CCO[C@@H]1O`, the Activity in assay [1] worked out at 110%; in assay [3], 96%. Further, the EC50 (commonly the concentration at which the effect is half-maximal) came to 1880 nM in assay [2] and 3460 nM in assay [4].

In the case of `CCCCCCCCCC(=O)CC(=O)N[C@H]1CCCC1=O`, the results for the Activity in assay [1] and in assay [3] were 77% and 110%, respectively. Also, the EC50 in assay [2] stood at 14.9 nM; in assay [4] it was 834 nM.

Consider `CCCCCCCCCC(=O)CC(=O)NC1CCCC1`, for which the results for the Activity in assay [1] and in assay [3] were 100% and 88%, respectively. Moreover, the values for the EC50 in assay [2] and in assay [4] were 162 nM and 359 nM, respectively.

Regarding `CCCCCCCCCC(=O)CC(=O)N[C@H]1CCOC1`, the Activity in assay [1] amounted to 74%; in assay [3], 81%. The EC50 was determined as 906 nM in assay [2] and 815 nM in assay [4].

Take `CCCCCCCCCC(=O)CC(=O)NCC1CCCO1` (stereo not given): the Activity was 3.2% in assay [1] and 96% in assay [3]. Besides, the response in assay [2] was half-maximal at 256 nM (EC50). Moreover, in assay [5], the inhibition (as a rule, the share of the control response that was lost under treatment) worked out at 59%. Also, the half-maximal inhibitory concentration (IC50) (usually the midpoint of a concentration-inhibition curve) in assay [6] was over 250000 nM.

With `CCCCCCCCCC(=O)CC(=O)N[C@H]1CCSC1=O`, the Activity worked out at 110% in assay [1] and 100% in assay [3]. The EC50 in assay [2] stood at 1.53 nM; in assay [4], 80.5 nM.

Take `CCCCCCCCCC(=O)CC(=O)N[C@H]1CCNC1=O`: the Activity in assay [1] stood at 56%; in assay [3], 110%. Also, the EC50 in assay [2] came out at 29.7 nM; in assay [4], 3320 nM.

In the case of `CCCCCCCCCC(=O)CC(=O)N[C@@H]1CCOC1=O`, the figures for the Activity in assay [1] and in assay [3] were 110% and 99%, respectively.

Regarding `CCCCCCCCCC(=O)CC(=O)O[C@H]1CCOC1=O`, the Activity in assay [1] turned out to be 37%; in assay [3], 27%. Besides, the figures for the inhibition in assay [7] and in assay [5] were 53% and 23%, respectively. The IC50 in assay [8] and in assay [6] was over 250000 nM in each case.

Regarding `CCCCCCCCCCCS(=O)(=O)N[C@H]1CCOC1=O`, the Activity in assay [1] stood at 72%; in assay [3], 6.4%. The EC50 in assay [4] worked out at 1590 nM.
